Assay outcomes from PubChem.
This is a sample that favours compounds with a hit; in the whole collection about 3.5% have one here.
MrgX1 ag: human MrgX1 receptor agonism, primary screen; Q96LB2; MrgX1-HEK293 cells, Fluo-4 calcium fluorescence, agonist mode; hits give high values; B-score at 10 µM; hit rate 0.44% among 310,000;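 active = calcium response B-score plate-corrected fluorescence ratio at least 3 library SD, with starting fluorescence B-score inside 5 SD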
Target sequence (Q96LB2 whole entry, looked up): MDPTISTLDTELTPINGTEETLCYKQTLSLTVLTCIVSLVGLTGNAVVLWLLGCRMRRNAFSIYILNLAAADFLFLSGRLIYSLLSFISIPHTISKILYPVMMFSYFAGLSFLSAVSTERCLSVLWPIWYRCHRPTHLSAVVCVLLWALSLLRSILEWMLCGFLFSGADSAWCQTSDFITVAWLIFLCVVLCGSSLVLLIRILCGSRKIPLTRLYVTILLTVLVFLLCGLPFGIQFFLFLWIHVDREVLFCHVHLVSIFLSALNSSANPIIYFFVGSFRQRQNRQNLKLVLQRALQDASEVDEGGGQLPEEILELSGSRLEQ
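System: HEK293 cells stably expressing human MrgX1 receptor; Dosing: test compound in the initial addition of three; Schedule: overnight plating, then 30 min 37 °C plus 30 min room-temperature dye loading; Detection: kinetic calcium dye fluorescence, Fluo-4 NW; Controls: per-plate positive and negative controls for Z′ factor.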
MrgX1 PAM: allosterically activates human MrgX1 receptor signaling; Q96LB2; MrgX1-HEK293, Fluo-4 calcium flux, FDSS; hits give high values; B-score at 10 µM; hit rate 0.63% among 310,000; AID 588675;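 active = plate-corrected calcium response at least 3 library SD above typical, normal starting fluorescence, not activating the receptor alone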;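 note: compound read alongside a low EC10 to EC30 dose of BAM8-22 agonist; peak minus trough fluorescence over baseline measured at the second addition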
MrgX1 antag: antagonists of human MrgX1 receptor | Q96LB2 | hit rate 1.3% among 310,000 | B-score at 10 µM | MRGX1-HEK293 calcium flux, Fluo-4, BAM8-22 antagonism; hits give low values;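 active = calcium-response B-score plate-corrected more than 3 library SD below zero, starting fluorescence within 5 deviations, no agonist response on first addition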;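 note: peak minus trough fluorescence over baseline after final BAM8-22 challenge near maximal dose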
RGS4 block: human RGS4 inhibition. HEK293 M3R/RGS4 inducible, Fluo-4 calcium flux; hits give high values; triggered by carbachol at its EC20. B-score at 10 µM. hit rate 0.45% among 310,000. AID 463165;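 active = B-score, a plate-corrected calcium signal, over three deviations above library mean, with baseline fluorescence within five deviations of library mean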;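 note: RGS4 expression induced by doxycycline in cells with stable M3 receptor; B-score is computed from the integrated fluorescence ratio over baseline after carbachol; higher B-score means a larger calcium signal and so more RGS4 inhibition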
Target sequence (P49798 whole entry, looked up): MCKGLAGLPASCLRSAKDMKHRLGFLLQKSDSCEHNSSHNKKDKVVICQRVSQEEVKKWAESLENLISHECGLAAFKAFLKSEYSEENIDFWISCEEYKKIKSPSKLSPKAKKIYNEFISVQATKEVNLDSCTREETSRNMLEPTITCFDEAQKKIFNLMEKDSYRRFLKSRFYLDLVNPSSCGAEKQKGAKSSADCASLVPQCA
RGS4 act: RGS4 potentiation or activation | hit rate 0.92% among 310,000 | HEK293 M3R/inducible RGS4, carbachol calcium flux Fluo4; hits give low values | B-score at 10 µM;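 active = B-score of the integrated calcium signal more than 4 SD below the library mean, with starting fluorescence not abnormally high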;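 note: negative B-score means reduced calcium response which marks RGS4 activation or potentiation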
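System: HEK293 FlpIn-TREx cells, stable M3R, doxycycline-inducible RGS4. Timing: overnight RGS4 induction, 30 min dye load 37 °C, 20 min compound RT. Also added: carbachol, ECmax concentration. Measured by: Fluo4 fluorescence kinetic imaging of calcium. Evaluation: integrated calcium ratio converted to B score.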
A number is an active result.

COc1ccc(C(C[N+](=O)[O-])c2c(C)[nH]c3ccccc23)cc1OC (stereo not drawn) was read as MrgX1 ag inactive, MrgX1 PAM inactive, MrgX1 antag inactive, RGS4 block inactive and RGS4 act inactive.
For COc1ccc(S(=O)(=O)N2CCCC2CNC(=O)C(=O)NCc2ccco2)cc1 (stereo not drawn) the results were MrgX1 ag inactive, MrgX1 PAM inactive, MrgX1 antag inactive, RGS4 block inactive and RGS4 act inactive.
COc1c(C)cccc1C(=O)NC(=S)Nc1ccccc1N1CCCC1 was read as MrgX1 ag inactive, MrgX1 PAM inactive, MrgX1 antag inactive, RGS4 block inactive and RGS4 act -7.56.
Screening CN(C(=O)CC1C(=O)NCCN1Cc1cccc(C(F)(F)F)c1)C1CCOCC1 (stereo not drawn) returned MrgX1 ag inactive, MrgX1 PAM inactive, MrgX1 antag inactive, RGS4 block inactive and RGS4 act inactive.
Screening COc1cc(/C=C2/C(=N)N3C(=NC2=O)SN=C3S(=O)(=O)C(C)C)ccc1OS(=O)(=O)c1ccccc1 returned MrgX1 ag inactive, MrgX1 PAM 13, MrgX1 antag inactive, RGS4 block inactive and RGS4 act inactive.
`Cc1ccc(C)c(NC(=O)/C(C#N)=C/c2ccc(Sc3nncn3C)c([N+](=O)[O-])c2)c1` gave MrgX1 ag inactive, MrgX1 PAM inactive, MrgX1 antag inactive, RGS4 block 6.2 and RGS4 act inactive.
COC(=O)CC1=NN(c2nc3ccccc3s2)C(=O)/C1=C/N(C)C was read as MrgX1 ag inactive, MrgX1 PAM 15, MrgX1 antag inactive, RGS4 block inactive and RGS4 act inactive.
N#CCCS(=O)(=O)c1nnnn1-c1ccccc1 was read as MrgX1 ag 42, MrgX1 PAM inactive and MrgX1 antag inactive.
Cn1nc(C(=O)Nc2ccccc2N2CCCC2)c2ccccc2c1=O was read as MrgX1 ag inactive, MrgX1 PAM 12, MrgX1 antag inactive, RGS4 block inactive and RGS4 act inactive.
`CC(C)(C)c1ccc(C(=O)c2c[nH]c(C(=O)NCCc3ccccn3)c2)cc1` gave MrgX1 ag inactive, MrgX1 PAM inactive, MrgX1 antag inactive, RGS4 block inactive and RGS4 act inactive.
`CC(=O)N1CCc2cc(Br)cc(S(=O)(=O)NCCCN3CCC(C)CC3)c21` gave MrgX1 ag inactive, MrgX1 PAM inactive and MrgX1 antag inactive.
Screening Cc1ccc(NC(=O)CN(C)C(=O)c2ccc(NC(=O)CC3SC(N4CCCC4)=NC3=O)cc2)cc1 (stereo not drawn) returned MrgX1 ag inactive, MrgX1 PAM inactive, MrgX1 antag -9.6, RGS4 block inactive and RGS4 act inactive.
For CC1Sc2ccc(S(=O)(=O)CCC(=O)Nc3ccccn3)cc2NC1=O (stereo not drawn) the results were MrgX1 ag inactive, MrgX1 PAM inactive, MrgX1 antag inactive, RGS4 block inactive and RGS4 act inactive.
`CCn1c(C)c(C(=O)O)c2cc(OC)c3ccccc3c21` gave MrgX1 ag inactive, MrgX1 PAM inactive, MrgX1 antag inactive, RGS4 block inactive and RGS4 act inactive.
Cc1ccc2nc(NC(=O)CC3Oc4ccccc4NC3=O)sc2c1 (stereo not drawn) was read as MrgX1 ag inactive, MrgX1 PAM inactive, MrgX1 antag inactive, RGS4 block inactive and RGS4 act inactive.
Screening COc1ccc(CCn2c(=N)c(S(=O)(=O)c3ccc(Cl)cc3)cc3c(=O)n4ccccc4nc32)cc1 returned MrgX1 ag inactive, MrgX1 PAM inactive, MrgX1 antag -5.5, RGS4 block inactive and RGS4 act inactive.
Screening O=C(Nc1ccc(Br)cc1)c1cccc(N2C(=O)C3C4CCC(C4)C3C2=O)c1 (stereo not drawn) returned MrgX1 ag inactive, MrgX1 PAM inactive, MrgX1 antag inactive, RGS4 block inactive and RGS4 act inactive.
`COc1ccc([N+](=O)[O-])cc1NC(=O)C1(c2ccccc2)CCOCC1` gave MrgX1 ag inactive, MrgX1 PAM 8.71, MrgX1 antag inactive, RGS4 block inactive and RGS4 act inactive.
`CCOC(=O)C(CC)(CCC(=O)O)c1csc(Nc2ccc(C)cc2)n1` (stereo not drawn) gave MrgX1 ag inactive, MrgX1 PAM inactive, MrgX1 antag -7.4, RGS4 block inactive and RGS4 act inactive.
For Cc1ncc(CO)c(/C=N/NC(=S)Nc2ccc(Cl)c(Cl)c2)c1O the results were MrgX1 ag inactive, MrgX1 PAM inactive, MrgX1 antag -9.6, RGS4 block inactive and RGS4 act inactive.
For CNc1nc(NC#N)nc(SC)n1 the results were MrgX1 ag inactive, MrgX1 PAM inactive, MrgX1 antag inactive, RGS4 block inactive and RGS4 act inactive.
CCOC(=O)c1cc(-c2cccnc2)nn1-c1ccccc1 was read as MrgX1 ag inactive, MrgX1 PAM inactive, MrgX1 antag inactive, RGS4 block inactive and RGS4 act inactive.
`CCCSc1cc(NCCOC(C)=O)c([N+](=O)[O-])c2nonc12` gave MrgX1 ag inactive, MrgX1 PAM inactive, MrgX1 antag inactive, RGS4 block inactive and RGS4 act inactive.
`CN(C)C(CNC(=O)c1coc2ccccc2c1=O)c1ccccc1` (stereo not drawn) gave MrgX1 ag inactive, MrgX1 PAM inactive, MrgX1 antag inactive, RGS4 block inactive and RGS4 act inactive.
Screening C=CCN=c1scc(-c2ccc(F)cc2)n1/N=C/c1ccccn1 returned MrgX1 ag inactive, MrgX1 PAM inactive, MrgX1 antag inactive, RGS4 block inactive and RGS4 act inactive.
For C#CCNC(=O)C1=C[C@@H](c2ccc(C#C)cc2)[C@H](CCCO)[C@@H](OCC)O1 the results were MrgX1 ag inactive, MrgX1 PAM inactive, MrgX1 antag -8.4, RGS4 block inactive and RGS4 act inactive.
Screening Cc1nnc(SCc2cccc([N+](=O)[O-])c2)s1 returned MrgX1 ag inactive, MrgX1 PAM inactive, MrgX1 antag inactive, RGS4 block inactive and RGS4 act -7.08.
`Cc1ccc(C(=O)NNC(=O)c2ccc(SCC3CCCO3)c([N+](=O)[O-])c2)cc1` (stereo not drawn) gave MrgX1 ag inactive, MrgX1 PAM inactive, MrgX1 antag -6.7, RGS4 block inactive and RGS4 act inactive.
`C#CCOCCOCCOCCNc1nc(N2CCN(C(=O)CCCCCCCCCCNC(=O)[C@H]([C@@H](C)CC)n3cc(CCCCCN)nn3)CC2)nc(N2CCN(C(=O)CCCCCCCCCCNC(=O)[C@@H]([C@H](C)CC)n3cc(CCCCCN)nn3)CC2)n1` gave MrgX1 ag 106, MrgX1 PAM inactive and MrgX1 antag inactive.
CC(C)Oc1ccc(C(=O)NC2(C(F)(F)F)NC(=O)N(CCCc3ccccc3)C2=O)cc1 (stereo not drawn) was read as MrgX1 ag inactive, MrgX1 PAM inactive, MrgX1 antag inactive, RGS4 block inactive and RGS4 act -7.1.
Screening CC1=NN(C(=O)COc2cc(C)ccc2C(C)C)C(O)(c2ccccc2)C1 (stereo not drawn) returned MrgX1 ag inactive, MrgX1 PAM 8, MrgX1 antag inactive, RGS4 block inactive and RGS4 act inactive.
